# Screening results (PubChem BioAssay)
# An excerpt weighted towards active compounds, which were near 4.1% of everything screened.
# XBP1 UPR activ: adaptive UPR (XBP1) activation; CHO-XBP1 luciferase reporter, IRE1-XBP1 UPR activation, luminescence; percent of tunicamycin response, DMSO as zero; activation, % at 20 µM; actives 0.33% (n = 330,000);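 active means versus positive control, 20 µM dose yields 30% or more activation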
#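 incubation = overnight seeding at 37 °C, 6 h compound treatment at 37 °C | assay system = CHO-XBP1 cells stably carrying IRE1-XBP1-driven luciferase reporter | input = 1000 cells per well | detection = luciferase luminescence | dosing = single point, 20 µM final compound, 1% DMSO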
# UBC13 polyUb: human UBC13 polyubiquitination inhibition. P61088. UBC13 polyubiquitin chain formation, TR-FRET. inhibition, % at 20 µM. actives 0.47% (n = 330,000). AID 485273; in the data active means inhibition above about 45%, passing the limit was not always enough
# Target sequence (P61088 whole entry, looked up): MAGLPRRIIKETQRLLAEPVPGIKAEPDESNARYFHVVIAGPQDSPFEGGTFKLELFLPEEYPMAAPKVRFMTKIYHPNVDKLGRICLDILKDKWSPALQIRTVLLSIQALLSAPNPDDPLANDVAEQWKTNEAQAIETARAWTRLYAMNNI
# Apaf-1 inh: human Apaf-1 inhibition | reconstituted apoptosome caspase-3 activity, DEVD-Rh110 fluorescence | inhibition, % at 20 µM | actives 0.71% (n = 330,000) | AID 489030; active means inhibition of at least 40% at 20 µM
#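 Medium: Hepes buffer, pH 7.5 / System: biochemical Apaf-1 apoptosome reconstitution / Measured by: Rh110 fluorescence, excitation 480 nm, emission 540 nm / Times: compound with Apaf-1, dATP, procaspase-3 30 min, then 50 min reaction, room temperature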
# Mdm2-MdmX inh: human Mdm2/MdmX binding inhibition | O15151+Q00987 | SaOS-2 split-luciferase Mdm2/MdmX complementation, luminescence | inhibition, % at 8 µM | actives 3% (n = 330,000);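 active means inhibition of at least 50% at 8 µM in the primary screen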
# CHOP UPR activ: activators of apoptotic arm of unfolded protein response (CHOP); CHO-CHOP luciferase reporter, UPR activation, luminescence; percent of tunicamycin response over DMSO baseline; activation, % at 10 µM; actives 0.34% (n = 330,000);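 active means at 10 µM dose, activation of 40% or more, normalized to positive control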
#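 Material: CHO-CHOP cells, stable luciferase reporter of PERK-eIF2a-CHOP signalling; quantity: 500 reporter cells seeded per well; buffer or medium: F12 medium containing 10% fetal bovine serum; compound: one dose, 10 µM in 0.5% DMSO; incubation: 6 h compound treatment, 37 °C; measured by: Steady-Glo luciferase luminescence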
# Mdm2-MdmX conf: confirmation of human Mdm2/MdmX interaction inhibitors; Mdm2-MdmX binding, luminescent assay; shares compounds with Mdm2-MdmX inh; inhibition, % at 8 µM; actives 55% (n = 10,000); AID 489028; in the data active means inhibition above about 40%
# FLuc counter: full-length luciferase inhibition in Mdm2/MdmX counter-screen | shares compounds with Mdm2-MdmX inh | AID 504607 | actives 77% (n = 6,200) | inhibition, % at 8 µM | SaOS-2 full-length luciferase counterscreen, luminescence;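 active means mean inhibition at 8 µM reaching about 37%, which flags the compound as non-specific, limit read from the data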;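 further: p53-null SaOS-2 cells with luciferase driven by a doxycycline-inducible promoter; compound on cells about two nights before reading with doxycycline added after day one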
# Numbers stand for hits; . = inactive; / = not tested or not shown; ! = repeats disagree.
SMILES,XBP1 UPR activ,UBC13 polyUb,Apaf-1 inh,Mdm2-MdmX inh,CHOP UPR activ,Mdm2-MdmX conf,FLuc counter
CC1CCCC(NC(=O)COc2ncnc3ccccc23)C1C (configuration not stated),.,.,.,.,.,/,/
COc1ccc(CCNCC(O)Cn2c3ccccc3c3ccccc32)cc1OC (configuration not stated),.,.,.,92.5,.,.,55.2
COc1cc(NC(=O)c2cc3ccccc3o2)ccc1NC(=O)c1ccco1,.,.,.,.,.,/,/
CCOC(=O)/C=C(\C)Sc1cc(=O)oc2ccccc12,.,.,.,55,.,.,/
CCCCN(CC)CCNC(=O)c1cc2c(=O)[nH]c3ccc(C)cc3c2s1,.,.,.,83,.,47,68
Cc1[nH]c(C)c(S(=O)(=O)N2CCN(c3ccccc3F)CC2)c1C(=O)N1CCCCC1,.,.,.,.,.,/,/
COc1ccc(CNC(=O)CN2CCC(NC(=O)c3ccccc3C)CC2)cc1,.,.,.,.,.,/,/
Cc1cccn2c(=O)c3cc(C(=O)NCCCN4CCCC4=O)n(C)c3nc12,.,.,.,.,.,/,/
O=C(NC1CCCC1)C1CCN(C(=O)c2ccc(Cl)cc2)CC1,.,.,.,.,.,/,/
COc1ccccc1C(=O)Nc1ccc2c(c1)nc(CCNC(=O)c1ccco1)n2C,.,.,.,67,.,53,66
CCn1c(=O)c(C(=O)NNC(=O)c2ccccc2)c(O)c2ccccc21,.,.,.,.,.,43,54
CCOc1cc(C2c3c(n[nH]c3C)C(=O)N2c2ccc(Br)cc2)ccc1O (configuration not stated),.,.,.,.,.,/,/
CCOC(=O)c1cnn2c(C(F)(F)F)cc(-c3ccccc3)nc12,.,.,.,.,.,/,/
CC1c2cc3c(cc2CCN1C(=O)c1ccc(Br)cc1)OCCCO3 (configuration not stated),.,.,.,69.5,.,45.7,46.6
Cc1ccc(C(O)(C(=O)NNc2ccc3ccccc3n2)c2ccc(C)cc2)cc1,.,.,.,51!,.,.,/
CNC(=O)c1ccc(S(=O)(=O)c2ccc(Cl)cc2)c(NC(C)=O)c1,.,.,.,.,.,/,/
COc1cc(C(=O)NCc2ccc3c(c2)OCO3)c([N+](=O)[O-])cc1OC,.,.,.,.,.,/,/
CC(C)CNC(=O)Cn1c(=O)c2c(ncn2CC(C)C)n(Cc2ccccc2)c1=O,.,.,.,.,.,/,/
Cc1ccc(S(=O)(=O)Nc2cccc(-c3ccc4nnc(C)n4n3)c2)s1,.,.,.,65,.,.,/
Cc1onc(C(=O)N2CCC(Cc3ccccc3)CC2)c1[N+](=O)[O-],.,.,.,82.1,.,.,/
COc1cccc(/C=N/Nc2cc(-n3nc(C)cc3-c3ccccc3)ncn2)c1O,.,.,.,59,.,78,50
O=C(NCCS(=O)(=O)NCc1ccc2c(c1)OCO2)c1ccccc1,.,.,.,.,.,/,/
Cc1ccc(-n2nc(C)c(NC(=O)CCl)c2C)cc1C,.,.,.,76,.,88,.
COc1cc2c(cc1C1NC(=S)NC(C)=C1C(N)=O)CCCC2 (configuration not stated),.,.,.,66,.,.,86
Cc1cccc(C)c1NC(=O)CNC(=O)C1CC(=O)N(Cc2ccccc2)C1 (configuration not stated),.,.,.,.,.,/,/
SMILES,XBP1 UPR activ,UBC13 polyUb,Apaf-1 inh,Mdm2-MdmX inh,CHOP UPR activ,Mdm2-MdmX conf,FLuc counter
COc1ccc(C2C(C#N)=C(N)Oc3c2ccc2cccnc32)cc1OC (configuration not stated),.,.,.,81,.,78,60
COC(=O)c1ccccc1NC(=O)CN1CCC(C(=O)c2ccc3c(c2)OCCO3)CC1,.,.,.,62,.,60,99
Cc1cc(C)c(S(=O)(=O)NCC(=O)NCc2cc(=O)n(C)c(=O)n2C)c(C)c1,.,.,.,.,.,/,/
COc1cc2c3c(c1)C(C)CC(C)(C)N3C(=O)C2=O (configuration not stated),.,.,.,.,.,/,/
Cn1cc([N+](=O)[O-])c(C(=O)Nc2nc(-c3ccc(Cl)cc3)cs2)n1,.,.,.,94,.,90,44
CC[C@]12c3[nH]c4ccc(Cl)cc4c3CCN1C(=O)[C@@H](CC(=O)NCc1cccc(C(F)(F)F)c1)C[C@@H]2C(=O)N1CCN(C(=O)c2ccco2)CC1,.,/,.,58.3,.,.,/
COc1ccc(C(=O)O/N=C(\N)Cc2cccs2)cc1OC,.,.,.,86,.,51,68
O=C(COC(=O)CNC(=O)c1cccc([N+](=O)[O-])c1)NCc1ccco1,.,.,.,.,.,/,/
Cc1cccc(CN2CCN(C(=O)c3cccc4ccccc34)CC2)c1,.,.,.,.,.,/,/
CCOc1ccc(NC(=O)CSc2ccc(-c3cccnc3)nn2)cc1,.,.,.,.,.,/,/
CC(C)(C)OC(=O)[C@H](Cc1ccccc1)NC(=O)c1nc[nH]c1C(=O)N[C@@H](Cc1ccccc1)C(=O)OC(C)(C)C,.,.,.,86,.,.,/
N#C/C(=N\Nc1ccc(Cl)c(Cl)c1)C(=O)C1CC1,.,.,.,58,.,72,47
Cc1ccn2c(Nc3ccccc3C)c(-c3ccccn3)nc2c1,.,.,.,85,.,52,.
O=C(Oc1c(-c2ccccc2)c(=O)n2c3c(cccc13)CC2)c1cccc([N+](=O)[O-])c1,.,.,.,70,.,75,39
O=C(Nc1nc2ccccc2n1CCOc1ccccc1)c1ccco1,.,.,.,52.9,.,.,/
Cc1cn2c(=O)c(C(=O)NCc3ccc4c(c3)OCO4)cnc2s1,.,.,.,.,.,/,/
CC(C)CNC(=O)c1ccccc1N(Cc1ccccc1)S(C)(=O)=O,.,.,.,.,.,/,/
O=C1CCCCc2sc(Br)c([N+](=O)[O-])c2N1,.,.,.,63.6,.,.,56.5
CCOc1ccc(N2C(=O)C3C(c4ccccc4F)NN(C(=O)c4ccc(C)cc4)C3C2=O)cc1 (configuration not stated),.,.,.,.,.,/,/
